Measurements as given in ChEMBL document CHEMBL1137001, “Synthesis and evaluation of 9-O-substituted berberine derivatives containing aza-aromatic terminal group as highly selective telomeric G-quadruplex stabilizing ligands” (Bioorg Med Chem Lett, 2009).
The source made the active and inactive calls. The calls are words filed in the database; no cut-off is given here.

Experiments:
Nucleic Acid [1] = experiment: Binding affinity to hairpin duplex F10T DNA assessed as change in melting temperature at 2.0 uM by FRET assay
[2] = Inhibition of telomerase from human MCF7 cellular extract by cell free TRAP assay
Summary of the method: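 TRAP assay. Compounds at various concentrations were added to a telomerase reaction mixture containing extract from cracked MCF-7 breast carcinoma cells, and IC50 values were derived.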

Nucleic Acid [3] = experiment: Binding affinity to human telomeric G-quadruplex F21T DNA assessed as change in melting temperature at 2.0 uM by FRET assay; type: nucleic-acid assay
Nucleic Acid [4] = experiment: Inhibition of G-quadruplex HTG21 oligomer hybridization by PCR stop assay; type: nucleic-acid assay
Summary of the method: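 HTG21 was amplified by PCR in the presence of compound, and products were separated on gel. IC50 is the concentration that inhibits amplification by 50%.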

Nucleic Acid [5] = experiment: Induction of G-quadruplex structure formation in HTG21 oligomer assessed as formation of antiparallel quadruplex structure by CD spectroscopy; type: nucleic-acid assay

Row | ΔTm (Nucleic Acid [1]) | IC50 [2] | ΔTm (Nucleic Acid [3]) | IC50 (Nucleic Acid [4]) | Activity (Nucleic Acid [5]) | SMILES
1 | 0 °C | 15 µM | 20 °C | 8 µM | – | COc1ccc2cc3[n+](cc2c1OCCC[n+]1cccc2ccccc21)CCc1cc2c(cc1-3)OCO2
2 | 0.5 °C | 17 µM | 18 °C | 8 µM | – | COc1ccc2cc3[n+](cc2c1OCCC[n+]1ccccc1)CCc1cc2c(cc1-3)OCO2
3 | 0 °C | 16 µM | 20 °C | 6 µM | – | COc1ccc2cc3[n+](cc2c1OCCC[n+]1cccc(F)c1)CCc1cc2c(cc1-3)OCO2
4 | 0.5 °C | 15 µM | 21 °C | 7 µM | – | COc1ccc2cc3[n+](cc2c1OCCCCC[n+]1ccccc1)CCc1cc2c(cc1-3)OCO2
5 | 0 °C | 14 µM | 25 °C | 4 µM | Active | COc1ccc2cc3[n+](cc2c1OCCC[n+]1ccc(N(C)C)cc1)CCc1cc2c(cc1-3)OCO2
6 | 0 °C | 15 µM | 20 °C | 4 µM | – | COc1ccc2cc3[n+](cc2c1OCCCCCC[n+]1ccccc1)CCc1cc2c(cc1-3)OCO2
7 | 0.5 °C | 14 µM | 21 °C | 6 µM | – | COc1ccc2cc3[n+](cc2c1OCCC[n+]1cccc(C)c1)CCc1cc2c(cc1-3)OCO2

The remaining lines, values behind:

Row | SMILES | ΔTm (Nucleic Acid [1]) | IC50 [2] | ΔTm (Nucleic Acid [3]) | IC50 (Nucleic Acid [4]) | Activity (Nucleic Acid [5])
8 | COc1ccc2cc3[n+](cc2c1OC)CCc1cc2c(cc1-3)OCO2 | 1 °C | – | 4 °C | – | –
9 | COc1ccc2cc3[n+](cc2c1OCCCOc1ccncc1)CCc1cc2c(cc1-3)OCO2 | 0 °C | 28 µM | 10 °C | 12 µM | –
10 | COc1ccc2cc3[n+](cc2c1OCCCN1CCCCC1)CCc1cc2c(cc1-3)OCO2 | – | 16 µM | – | 7 µM | –
11 | COc1ccc2cc3[n+](cc2c1OCCCn1cc[n+](C)c1)CCc1cc2c(cc1-3)OCO2 | 0 °C | 16 µM | 17 °C | 8 µM | –
12 | COc1ccc2cc3[n+](cc2c1OCCCn1ccc(N)nc1=O)CCc1cc2c(cc1-3)OCO2 | 0 °C | 22 µM | 13 °C | 14 µM | –
